Assay [1] is described as follows: RPL19A-GFP modulators, yeast TOR pathway, confirmation, cell-based, S. cerevisiae, flow cytometry, cherry picks, mother/daughter gates (AID 2270;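 active = GFP response below 50% of the DMSO control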). The note with it: S. cerevisiae RPL19A-GFP strain, 3 h, at 10 µM, stronger effect = lower value, 100 = same GFP as DMSO wells. (In general: In flow cytometry, cells or beads pass a laser one at a time.)
A short description of assay [2]: LAP4-GFP expression modulators in yeast, confirmation, cell-based, cherry picks, flow cytometry, mother/daughter gates (AID 2271;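 active = GFP response above 150% of the DMSO control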;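 note: ratio of sample to DMSO plate mean so 100% equals DMSO level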). To be noted: S. cerevisiae LAP4-GFP strain, 3 h, at 10 µM, stronger effect = higher value, 100 means same as DMSO control. The procedure, abridged:
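System: GFP-fusion yeast strain; Incubation: compound exposure 3 h at 30 °C, end-over-end rotation; Measured by: GFP by flow cytometry; Read-out: median GFP fluorescence as percent of plate-mean DMSO wells; Medium: synthetic complete (SC) yeast growth medium; Compound: single test-compound dose, 10 µM final; Benchmarks: DMSO-only negative wells, rapamycin 400 ng/mL positive wells.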

Assay [3] can be described thus: modulators of MEP2-GFP levels in yeast, confirmation, S. cerevisiae, flow cytometry GFP, cherry picks (AID 2272;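 active = GFP response above 150% of the DMSO control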;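 note: ratio of well signal to plate DMSO mean so 100% equals DMSO level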). The note with it: S. cerevisiae MEP2-GFP strain, 3 h, at 10 µM, stronger effect = higher value.
Assay [4] in a line: AGP1-GFP expression modulators, hit retest, confirmation, cell-based, flow cytometry, S. cerevisiae, cherry picks (AID 2273).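 Note: median GFP channel fluorescence over the whole cell population gate.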 To be noted: S. cerevisiae AGP1-GFP strain, 3 h, at 10 µM.
Assay [5] can be described thus: modulators of CIT2-GFP expression in yeast, confirmation, S. cerevisiae, GFP fusion, cherry picks, mother/daughter gates (AID 2274). The note with it: S. cerevisiae CIT2-GFP strain, flow cytometry, 3 h, at 10 µM, stronger effect = higher value.
[6] abbreviates: measured here: daughter cell gate.
The mark [7] stands for this setting: measured here: mother cell gate.
Where [8] appears, read: measured here: daughter cell gate response.
The mark [9] stands for this setting: measured here: mother cell gate response.

Molecules are shown by their SMILES. The source made the active and inactive calls.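 Rule for the calls, unless noted: active = GFP response above 150% of the DMSO level; inconclusive = fewer than 70 events counted for a yeast strain; inactive = the rest.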

This is an account of results in PubChem BioAssay.

Consider `CCOC(=O)CSC1=NC(=O)/C(=C/c2ccc(Br)cc2)S1`, for which the GFP response vs DMSO in assay [1] is 96.3% (inactive); in assay [1] (setting [6]), 86.3%; in assay [1] (setting [7]) it was 92.8%; in assay [3], 98.8% (inactive). Moreover, the GFP response relative to DMSO was 161% (active) in assay [2], 136% in assay [2] (setting [8]) and 170% in assay [2] (setting [9]). The GFP response, % of DMSO in assay [4] was 103% (inactive); in assay [5] it was 83.5% (inactive); in assay [5] (setting [6]), 77.8%; in assay [5] (setting [7]), 79.8%.

On to `CCN(CC)S(=O)(=O)c1ccc(O)c(C(=O)OCC(=O)NC2CCCC2)c1`, for which the GFP response vs DMSO in assay [1] is 99.2% (inactive); in assay [1] (setting [6]) it was 97.9%; in assay [1] (setting [7]) it was 99.5%; in assay [3] it was 96.8% (inactive). Moreover, the GFP response relative to DMSO is 98.2% (inactive) in assay [2], 97.5% in assay [2] (setting [8]) and 97.3% in assay [2] (setting [9]). Also, the GFP response, % of DMSO in assay [4] is 102% (inactive); in assay [5] it was 105% (inactive); in assay [5] (setting [6]) it was 103%; in assay [5] (setting [7]), 103%.

As for `Cc1ccc(C(C[N+](=O)[O-])n2nc(C)cc2C)cc1` (stereo unspecified), the GFP response vs DMSO in assay [1] was 97% (inactive); in assay [1] (setting [6]), 101%; in assay [1] (setting [7]) it was 93.6%; in assay [3] it was 103% (inactive). Besides, the GFP response relative to DMSO is 120% (inactive) in assay [2], 120% in assay [2] (setting [8]) and 125% in assay [2] (setting [9]). Also, the GFP response, % of DMSO in assay [4] is 102% (inactive); in assay [5], 90.9% (inactive); in assay [5] (setting [6]), 95.2%; in assay [5] (setting [7]) it was 87.8%.

Turning to `O=C(O)c1ccccc1SC1CC(=O)N(c2ccc3c(c2)OCO3)C1=O` (stereo unspecified), the GFP response vs DMSO in assay [1] was 97.6% (inactive); in assay [1] (setting [6]), 102%; in assay [1] (setting [7]), 93.8%; in assay [3], 103% (inactive). For the same compound, the GFP response relative to DMSO in assay [2] is 106% (inactive); in assay [2] (setting [8]) it was 102%; in assay [2] (setting [9]), 108%. The GFP response, % of DMSO in assay [4] is 102% (inactive); in assay [5] it was 95.8% (inactive); in assay [5] (setting [6]), 99.3%; in assay [5] (setting [7]), 94.9%.

`COc1ccc(C(=O)c2no[n+]([O-])c2C(=O)c2ccc(OC)cc2)cc1`: the GFP response vs DMSO in assay [1] is 90.1% (inactive); in assay [1] (setting [6]), 83.3%; in assay [1] (setting [7]), 86.6%; in assay [3], 94.1% (inactive). Also, the results for the GFP response relative to DMSO in assay [2], in assay [2] (setting [8]) and in assay [2] (setting [9]) were 149% (inactive), 134% and 153%, respectively. In addition, the GFP response, % of DMSO in assay [4] was 92.9% (inactive); in assay [5], 82.6% (inactive); in assay [5] (setting [6]), 77.1%; in assay [5] (setting [7]), 73.6%.

Regarding `C=CCOc1ccc(C(=O)n2cc(C(=O)OC)c3ccccc32)cc1`, the GFP response vs DMSO in assay [1] is 95.6% (inactive); in assay [1] (setting [6]) it was 97.1%; in assay [1] (setting [7]), 96.4%; in assay [3], 96.2% (inactive). Besides, the GFP response relative to DMSO was 96.7% (inactive) in assay [2], 99.2% in assay [2] (setting [8]) and 96.1% in assay [2] (setting [9]). For the same compound, the GFP response, % of DMSO is 101% (inactive) in assay [4], 101% (inactive) in assay [5], 103% in assay [5] (setting [6]) and 101% in assay [5] (setting [7]).

For the compound `Cc1ccccc1CN1CCSc2sccc2C1=O`, the GFP response vs DMSO in assay [1] is 95.9% (inactive); in assay [1] (setting [6]) it was 94.2%; in assay [1] (setting [7]), 97.3%; in assay [3], 95.7% (inactive). Further, the GFP response relative to DMSO in assay [2] is 106% (inactive); in assay [2] (setting [8]) it was 105%; in assay [2] (setting [9]), 113%. Besides, the GFP response, % of DMSO is 97.2% (inactive) in assay [4], 97.8% (inactive) in assay [5], 94.8% in assay [5] (setting [6]) and 98.7% in assay [5] (setting [7]).

As to `O=C(Nc1ccccc1C(F)(F)F)c1cc(-c2ccc(O)cc2)on1`, the GFP response vs DMSO in assay [1] was 98.8% (inactive); in assay [1] (setting [6]), 97%; in assay [1] (setting [7]), 99.2%; in assay [3] it was 102% (inactive). Further, the GFP response relative to DMSO in assay [2] was 108% (inactive); in assay [2] (setting [8]), 102%; in assay [2] (setting [9]), 108%. Besides, the GFP response, % of DMSO in assay [4] is 94% (inactive); in assay [5] it was 101% (inactive); in assay [5] (setting [6]), 98.3%; in assay [5] (setting [7]) it was 98%.

As to `C/C(CC(=O)Nc1cc(C)ccn1)=N\NC(=O)c1cccc(F)c1`, the GFP response vs DMSO in assay [1] is 98.6% (inactive); in assay [1] (setting [6]), 97.5%; in assay [1] (setting [7]), 98.7%; in assay [3], 100% (inactive). The figures for the GFP response relative to DMSO in assay [2], in assay [2] (setting [8]) and in assay [2] (setting [9]) were 97.4% (inactive), 97.2% and 99.3%, respectively. The GFP response, % of DMSO in assay [4] was 94.1% (inactive); in assay [5] it was 93.9% (inactive); in assay [5] (setting [6]), 94.8%; in assay [5] (setting [7]), 93.4%.

For the compound `COc1ccc(C(=O)/C=C2/C(=O)Nc3ccccc32)cc1`, the GFP response vs DMSO was 86.7% (inactive) in assay [1], 88.1% in assay [1] (setting [6]), 82.7% in assay [1] (setting [7]) and 96.2% (inactive) in assay [3]. In addition, the GFP response relative to DMSO in assay [2] was 133% (inactive); in assay [2] (setting [8]) it was 122%; in assay [2] (setting [9]), 139%. In addition, the GFP response, % of DMSO in assay [4] is 95.4% (inactive); in assay [5], 98.3% (inactive); in assay [5] (setting [6]), 97.2%; in assay [5] (setting [7]), 91.4%.

With `CC(=O)c1ccc2c3c(cccc13)C(=O)N(c1c(C)nn(C)c1C)C2=O`, the GFP response vs DMSO in assay [1] was 100% (inactive); in assay [1] (setting [6]), 100%; in assay [1] (setting [7]), 101%; in assay [3], 102% (inactive). In addition, the values for the GFP response relative to DMSO in assay [2], in assay [2] (setting [8]) and in assay [2] (setting [9]) were 97.7% (inactive), 97.9% and 97.5%, respectively. For the same compound, the GFP response, % of DMSO in assay [4] was 100% (inactive); in assay [5], 96.4% (inactive); in assay [5] (setting [6]), 98.3%; in assay [5] (setting [7]), 96.8%.
